Experimental data published in ChEMBL document CHEMBL5252510, “A Novel Potent Oral Series of VEGFR2 Inhibitors Abrogate Tumor Growth by Inhibiting Angiogenesis” (J Med Chem, 2016).

Columns and labels:
[1] = test system: B16-BL6; assay: Antitumor activity against mouse B16-BL6 cells implanted in C57BL/6jNpa mouse assessed as metastatic tumor growth inhibition at 3 mg/kg, po qd administered started on day 7 post implantation measured after 21 days relative to control; format: functional; conditions: time 7-21 day, read-out: TGI
Method in brief: (§1)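 Female C57BL/6JNpa mice, 50000 B16/BL6 cells intradermally in both ear pinnae; primary tumor area (mm²) imaged days 7, 14, 21; randomized day 7 into groups of 5-6, oral dosing in PEG200 or PEG300 vehicle daily (or every 2 days) for 14 days; day 21 cervical lymph nodes weighed, metastasis lysates assayed for TIE-2 by ELISA; T/C ratios.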

[2] = test system: BaF3; assay: Antiproliferative activity against mouse BaF3 cells expressing KIT D816V mutant assessed as cell growth inhibition measured after 72 hrs by Alamar Blue assay; conditions: BaF3, 72 h
[3] = test system: BaF3; assay: Antiproliferative activity against mouse BaF3 cells expressing FLT3-ITD assessed as cell growth inhibition measured after 72 hrs by Alamar Blue assay; conditions: BaF3, 72 h
[4] = test system: B16-BL6; assay: Antitumor activity against mouse B16-BL6 cells implanted in C57BL/6jNpa mouse assessed as primary tumor growth inhibition by measuring T/C ratio at 3 mg/kg, po qd administered started on day 7 post implantation measured after 21 days; format: functional; conditions: time 7-21 day; method in brief: as §1
[5] = test system: BaF3; assay: Antiproliferative activity against mouse BaF3 cells expressing NPM-ALK assessed as cell growth inhibition measured after 72 hrs by Alamar Blue assay; conditions: BaF3, 72 h
[6] = test system: BaF3; assay: Antiproliferative activity against mouse BaF3 cells expressing PTC3-RET assessed as cell growth inhibition measured after 72 hrs by Alamar Blue assay; conditions: BaF3, 72 h
[7] = test system: HUVEC; assay: Antiproliferative activity against VEGF-stimulated HUVEC cells assessed as cell growth inhibition measured after 24 hrs by BrdUrd incorporation based spectrophotometric analysis; conditions: Homo sapiens
[8] = Toxicity in VEGF-induced FVB mouse model at 0.3 to 3 mg/kg, po qd treated for 4 to 6 hrs prior to chamber implantation and continuing for 4 days measured after 24 hrs post last dose; format: organism-based; conditions: in vivo, 120 h, dose 0.3-3 mg/kg, time 5 day
Method in brief: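 Female FVB mice (18–20 g), groups of 6. Porous chambers with VEGF (2 μg/mL) in 0.5 mL 0.8 % agar with heparin (20 U/mL) implanted subcutaneously in flank. Oral dosing once daily in 100 % PEG200 (5 mL/kg), starting 4-6 h before implantation, for 4 days; chambers removed 24 h after last dose. Animals observed for signs of toxicity.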

[9] = test system: B16-BL6; assay: Antitumor activity against mouse B16-BL6 cells implanted in C57BL/6jNpa mouse assessed as metastatic tumor growth inhibition by measuring T/C ratio at 3 mg/kg, po qd administered started on day 7 post implantation measured after 21 days; format: functional; conditions: time 7-21 day; method in brief: as §1
[10] = test system: HUVEC; assay: Antiproliferative activity against bFGF-stimulated HUVEC cells assessed as cell growth inhibition measured after 24 hrs by BrdUrd incorporation based spectrophotometric analysis; conditions: Homo sapiens
[11] = test system: B16-BL6; assay: Antitumor activity against mouse B16-BL6 cells implanted in C57BL/6jNpa mouse assessed as primary tumor growth inhibition at 3 mg/kg, po qd administered started on day 7 post implantation measured after 21 days relative to control; format: functional; conditions: time 7-21 day, read-out: TGI; method in brief: as §1
[12] = Toxicity in C57BL/6jNpa mouse harbouring mouse B16-BL6 cells assessed as drug tolerability at 3 mg/kg, po qd administered started on day 7 post implantation measured after 21 days; format: organism-based; conditions: in vivo, 504 h, time 7-21 day
Method in brief: (§2)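 Female C57BL/6JNpa mice received 50000 B16/BL6 cells intradermally in both ear pinnae. Randomized on day 7 into groups of 5–6, then dosed 3 mg/kg p.o. daily in PEG200/PEG300 for 14 days. Behavior and well-being were observed. On day 21, blood was analysed for platelet, red and white cell counts and hematocrit.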

[13] = test system: BaF3; assay: Antiproliferative activity against mouse BaF3 cells expressing Bcr-ABL assessed as cell growth inhibition measured after 72 hrs by Alamar Blue assay; conditions: BaF3, 72 h
[14] = test system: BaF3; assay: Antiproliferative activity against mouse BaF3 cells expressing Trp-MET assessed as cell growth inhibition measured after 72 hrs by Alamar Blue assay; conditions: BaF3, 72 h
[15] = test system: BaF3; assay: Antiproliferative activity against mouse BaF3 cells expressing ERBB2 V659E mutant assessed as cell growth inhibition measured after 72 hrs by Alamar Blue assay; conditions: BaF3, 72 h
[16] = test system: BaF3; assay: Antiproliferative activity against mouse BaF3 cells expressing Tel-PDGFRbeta assessed as cell growth inhibition measured after 72 hrs by Alamar Blue assay; conditions: BaF3, 72 h
[17] = test system: BaF3; assay: Antiproliferative activity against mouse BaF3 cells expressing Tel-KDR-myc1.3 assessed as cell growth inhibition measured after 72 hrs by Alamar Blue assay; conditions: BaF3, 72 h
[18] = Toxicity in C57BL/6jNpa mouse harbouring mouse B16-BL6 cells assessed as effect on hematocrit levels at 3 mg/kg, po qd administered started on day 7 post implantation measured after 21 days; format: organism-based; conditions: in vivo, 504 h, time 7-21 day
Method in brief: (§3)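 B16/BL6 melanoma cells (50000) injected intradermally into dorsal pinna of both ears of female mice (18–20 g). Randomized on day 7 into groups of 5-6 by primary tumor size, then dosed orally once daily for 14 days in PEG300 or PEG200. Sacrificed day 21; blood analysed directly for platelets, red and white cell counts, hematocrit. Body and spleen weight recorded versus healthy naive mouse.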

[19] = Oral bioavailability in Sprague-Dawley rat at 50 mg/kg measured upto 24 hrs by HPLC/UV analysis; format: ADME, organism-based; conditions: in vivo
Method in brief: (§4)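 Female Sprague Dawley rats, 8 weeks old, catheterized. Oral suspension in 0.5 % carboxymethyl cellulose at 50 mg/kg, n=3. Bioavailability taken against 3 mg/kg iv. Plasma sampled 5 min–24 h. Cmax and AUC(0–∞) dose-normalized.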

[20] = Dose normalized AUC(0 to infinity) in Sprague-Dawley rat at 50 mg/kg, po measured upto 24 hrs by HPLC/UV analysis; format: ADME, organism-based; conditions: in vivo; method in brief: as §4
[21] = Toxicity in C57BL/6jNpa mouse harbouring mouse B16-BL6 cells assessed as effect on red blood cell count at 3 mg/kg, po qd administered started on day 7 post implantation measured after 21 days; format: organism-based; conditions: in vivo, 504 h, time 7-21 day; method in brief: as §3
[22] = Toxicity in C57BL/6jNpa mouse harbouring mouse B16-BL6 cells assessed as effect on white blood cell count at 3 mg/kg, po qd administered started on day 7 post implantation measured after 21 days; format: organism-based; conditions: in vivo, 504 h, time 7-21 day; method in brief: as §3
[23] = Half-life in Sprague-Dawley rat at 3 mg/kg, iv measured upto 24 hrs by HPLC/UV analysis; format: ADME, organism-based; conditions: in vivo
Method in brief: (§5)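 Female Sprague Dawley rats, 8 weeks old, catheterized in the jugular vein and femoral artery, recovered 96 h. IV dose 3 mg/kg in ethanol/NMP/PEG400/5 % glucose (10/10/50/30). n=2. Plasma sampled at 5, 15, 30 min and 1, 2, 4, 6, 8, 24 h.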

[24] = Toxicity in C57BL/6jNpa mouse harbouring mouse B16-BL6 cells assessed as effect on blood platelet count at 3 mg/kg, po qd administered started on day 7 post implantation measured after 21 days; format: organism-based; conditions: in vivo, 504 h, time 7-21 day; method in brief: as §2
[25] = Dose normalized Cmax in Sprague-Dawley rat at 50 mg/kg, po measured upto 24 hrs by HPLC/UV analysis; format: ADME, organism-based; conditions: in vivo; method in brief: as §4
[26] = Clearance in Sprague-Dawley rat at 3 mg/kg, iv measured upto 24 hrs by HPLC/UV analysis; format: ADME, organism-based; conditions: in vivo; method in brief: as §5
[27] = Tmax in Sprague-Dawley rat at 50 mg/kg, po measured upto 24 hrs by HPLC/UV analysis; format: ADME, organism-based; conditions: in vivo; method in brief: as §4

Compound	IC50 [2] [nM]	IC50 [3] [nM]	IC50 [5] [nM]	IC50 [6] [nM]	IC50 [13] [nM]	IC50 [14] [nM]	IC50 [15] [nM]	IC50 [16] [nM]	IC50 [17] [nM]	bioavailability [19] [%]	AUC/dose [20] [µmol·h/L]	inhibition in vivo at 3 mg/kg [1] [%]	T/C [4]	IC50 [7] [nM]	Activity [8]	T/C [9]	IC50 [10] [nM]	inhibition in vivo at 3 mg/kg [11] [%]	Activity [12]	Activity [18]	further results
O=C(Nc1cccc(C(F)(F)F)c1)c1cccc2cc(Oc3cc(CO)ncn3)ccc12 [BFH-772]	> 10000	> 10000	> 10000	104	7500	> 10000	> 10000	27	2	–	–	71	0.26	< 0.01	Non-Toxic	0.17	> 3000	54	Non-Toxic	–	–
Nc1nccc(Oc2ccc3c(C(=O)Nc4cccc(C(F)(F)F)c4)cccc3c2)n1	> 10000	> 10000	> 10000	152	4750	> 10000	> 10000	9	4	–	–	71	0.46	0.12	Non-Toxic	0.29	> 3000	54	Non-Toxic	–	–
Nc1cc(Oc2ccc3c(C(=O)Nc4cccc(C(F)(F)F)c4)cccc3c2)ncn1	8000	5650	> 10000	9	9500	> 10000	> 10000	4	2	5	0.67	71	0.22	1.7	Non-Toxic	0.04	> 3000	54	Non-Toxic	Non-Toxic	Activity [21]: Non-Toxic; Activity [22]: Non-Toxic; half-life [23]: 4.1 h; Activity [24]: Non-Toxic; Cmax/dose [25]: 50 nM; clearance [26]: 3 mL/min/kg; Tmax [27]: 4 h

Now from value to compound, other results behind:

IC50 [2] [nM]	IC50 [3] [nM]	IC50 [5] [nM]	IC50 [6] [nM]	IC50 [13] [nM]	IC50 [14] [nM]	IC50 [15] [nM]	IC50 [16] [nM]	IC50 [17] [nM]	bioavailability [19] [%]	AUC/dose [20] [µmol·h/L]	Compound	inhibition in vivo at 3 mg/kg [1] [%]	T/C [4]	IC50 [7] [nM]	Activity [8]	T/C [9]	IC50 [10] [nM]	inhibition in vivo at 3 mg/kg [11] [%]	Activity [12]	Activity [18]	further results
7800	4780	> 10000	40	> 10000	> 10000	> 10000	10	5	9	4.19	Nc1cc(Oc2ccc3c(C(=O)Nc4ccc(F)c(C(F)(F)F)c4)cccc3c2)ncn1	71	0.34	0.003	Non-Toxic	0.04	206	54	Non-Toxic	Non-Toxic	Activity [21]: Non-Toxic; Activity [22]: Non-Toxic; half-life [23]: 18.3 h; Activity [24]: Non-Toxic; Cmax/dose [25]: 80 nM; clearance [26]: 0.833 mL/min/kg; Tmax [27]: 8 h
8510	8200	> 10000	226	> 10000	> 10000	> 10000	16	9	9	1.37	Nc1nccc(Oc2ccc3c(C(=O)Nc4ccc(F)c(C(F)(F)F)c4)cccc3c2)n1	71	0.1	0.077	Non-Toxic	0.13	> 10	54	Non-Toxic	Non-Toxic	Activity [21]: Non-Toxic; Activity [22]: Non-Toxic; half-life [23]: 16 h; Activity [24]: Non-Toxic; Cmax/dose [25]: 70 nM; clearance [26]: 2.83 mL/min/kg; Tmax [27]: 5 h
